ChEMBL document CHEMBL1141140, “Antifungal agents. 11. N-substituted derivatives of 1-[(aryl)(4-aryl-1H-pyrrol-3-yl)methyl]-1H-imidazole: synthesis, anti-Candida activity, and QSAR studies” (2005)
In brackets after ≈: the same amount, converted by molar mass.

Legend:
Candida albicans [1] = experiment: Ratio of the in vitro minimal inhibitory to that of bifonazole against Candida albicans (MIC(compound)/MIC(bifonazole)); type: functional
Outline: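 Broth microdilution per NCCLS M27-A2 against 12 Candida albicans strains (AIDS oropharyngeal, HIV vulvovaginitis isolates, ATCC 24433 and 20891, lab strains 3153 and CA2). Inoculum ~10^4 cells/mL in RPMI 1640, pH 7.0; DMSO stocks 6.4 mg/mL, twofold dilutions 0.016–64 μg/mL; read at 24 h, 28 °C, no visible growth. Mean MIC over strains converted to μmol/mL, divided by bifonazole MIC.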

Candida albicans [2] = experiment: In vitro minimal inhibitory concentration against Candida albicans with percentage of resistant strains %R = 41.66 (MIC > 64 ug/mL) at a range of 0.25-4 ug/mL; type: functional
Candida albicans [3] = experiment: In vitro concentration causing 50% inhibition of Candida albicans with percentage of resistant strains %R = 41.66 (MIC > 64 ug/mL) at a range of 0.25-4 ug/mL; type: functional
Candida albicans [4] = experiment: In vitro concentration causing 90% inhibition of Candida albicans with percentage of resistant strains %R = 41.66 (MIC > 64 ug/mL) at a range of 0.25-4 ug/mL; type: functional
Candida albicans [5] = experiment: In vitro minimal inhibitory concentration against Candida albicans with percentage of resistant strains %R = 33.33 (MIC > 64 ug/mL) at a range of 0.125-2 ug/mL; type: functional
Candida albicans [6] = experiment: In vitro concentration causing 50% inhibition of Candida albicans with percentage of resistant strains %R = 33.33 (MIC > 64 ug/mL) at a range of 0.125-2 ug/mL; type: functional
Candida albicans [7] = experiment: In vitro concentration causing 90% inhibition of Candida albicans with percentage of resistant strains %R = 33.33 (MIC > 64 ug/mL) at a range of 0.125-2 ug/mL; type: functional
Candida albicans [8] = experiment: In vitro minimal inhibitory concentration against Candida albicans with percentage of resistant strains %R = 50 (MIC > 64 ug/mL) at a range of 2-16 ug/mL; type: functional
Candida albicans [9] = experiment: In vitro concentration causing 50% inhibition of Candida albicans with percentage of resistant strains %R = 50 (MIC > 64 ug/mL) at a range of 2-16 ug/mL; type: functional
Candida albicans [10] = experiment: In vitro concentration causing 90% inhibition of Candida albicans with percentage of resistant strains %R = 50 (MIC > 64 ug/mL) at a range of 2-16 ug/mL; type: functional
Candida albicans [11] = experiment: In vitro minimal inhibitory concentration against Candida albicans with percentage of resistant strains %R = 33.33 (MIC > 64 ug/mL) at a range of 0.25-0.5 ug/mL; type: functional
Candida albicans [12] = experiment: In vitro concentration causing 50% inhibition of Candida albicans with percentage of resistant strains %R = 33.33 (MIC > 64 ug/mL) at a range of 0.25-0.5 ug/mL; type: functional
Candida albicans [13] = experiment: In vitro concentration causing 90% inhibition of Candida albicans with percentage of resistant strains %R = 33.33 (MIC > 64 ug/mL) at a range of 0.25-0.5 ug/mL; type: functional
Candida albicans [14] = experiment: In vitro minimal inhibitory concentration against Candida albicans with percentage of resistant strains %R = 0 (MIC > 64 ug/mL) at a range of 0.062-0.5 ug/mL; type: functional
Candida albicans [15] = experiment: In vitro concentration causing 50% inhibition of Candida albicans with percentage of resistant strains %R = 0 (MIC > 64 ug/mL) at a range of 0.062-0.5 ug/mL; type: functional
Candida albicans [16] = experiment: In vitro concentration causing 90% inhibition of Candida albicans with percentage of resistant strains %R = 0 (MIC > 64 ug/mL) at a range of 0.062-0.5 ug/mL; type: functional
Candida albicans [17] = experiment: In vitro minimal inhibitory concentration against Candida albicans with percentage of resistant strains %R = 0 (MIC > 64 ug/mL) at a range of 0.016-0.5 ug/mL; type: functional
Candida albicans [18] = experiment: In vitro concentration causing 50% inhibition of Candida albicans with percentage of resistant strains %R = 0 (MIC > 64 ug/mL) at a range of 0.016-0.5 ug/mL; type: functional
Candida albicans [19] = experiment: In vitro concentration causing 90% inhibition of Candida albicans with percentage of resistant strains %R = 0 (MIC > 64 ug/mL) at a range of 0.016-0.5 ug/mL; type: functional
Candida albicans [20] = experiment: In vitro concentration causing 50% inhibition of Candida albicans with percentage of resistant strains %R = 33.3 (MIC > 64 ug/mL) at a range of 0.25-32 ug/mL
Candida albicans [21] = experiment: In vitro concentration causing 90% inhibition of Candida albicans with percentage of resistant strains %R = 33.3 (MIC > 64 ug/mL) at a range of 0.25-32 ug/mL
Candida albicans [22] = experiment: In vitro minimal inhibitory concentration against Candida albicans with percentage of resistant strains %R = 33.3 (MIC > 64 ug/mL) at a range of 0.25-32 ug/mL

| SMILES | Ratio (Candida albicans [1]) | also measured |
| --- | --- | --- |
| COc1ccc(C(Cc2cccc(F)c2)n2ccnc2)cc1 (stereo not given) | 51 |  |
| CCn1cc(-c2ccc(Cl)cc2Cl)c(C(c2ccccc2)n2ccnc2)c1 (stereo not given) | 0.33 | MIC (Candida albicans [2]): 1.46 µg/mL (≈ 3.68 µM); MIC50 (Candida albicans [3]): 1 µg/mL (≈ 2.52 µM); MIC90 (Candida albicans [4]): 2 µg/mL (≈ 5.05 µM) |
| O=[N+]([O-])c1ccc(-c2c[nH]cc2C(c2ccc(Cl)cc2Cl)n2ccnc2)cc1 (stereo not given) | 4.5 |  |
| COc1ccc(C(Cc2ccccc2[N+](=O)[O-])n2ccnc2)cc1 (stereo not given) | 97 |  |
| Clc1ccc(C(c2c[nH]cc2-c2ccc(-c3ccccc3)cc2)n2ccnc2)c(Cl)c1 (stereo not given) | 4.3 |  |
| Cc1ccc(C(c2ccn(-c3ccc(Cl)cc3)c2)n2ccnc2)cc1 (stereo not given) | 1.1 |  |
| COc1ccc(C(Cc2ccccc2F)n2ccnc2)cc1 (stereo not given) | 49 |  |
| CCn1cc(-c2ccc(Cl)c(Cl)c2)c(C(c2ccc(C)cc2)n2ccnc2)c1 (stereo not given) | 0.47 | MIC (Candida albicans [5]): 2.18 µg/mL (≈ 5.31 µM); MIC50 (Candida albicans [6]): 2 µg/mL (≈ 4.87 µM); MIC90 (Candida albicans [7]): 2 µg/mL (≈ 4.87 µM) |
| c1ccc(C(c2ccn(-c3ccccc3)c2)n2ccnc2)cc1 (stereo not given) | 2.3 |  |
| COc1ccc(C(Cc2ccccc2-n2cccc2)n2ccnc2)cc1 (stereo not given) | 7.8 |  |
| Fc1ccc(C(c2ccn(-c3ccc(F)cc3)c2)n2ccnc2)cc1 (stereo not given) | 1.4 |  |
| N#Cc1ccc(-c2c[nH]cc2C(c2ccc(Cl)cc2Cl)n2ccnc2)cc1 (stereo not given) | 4.3 |  |
| Clc1ccc(C(c2ccn(-c3ccc(Cl)cc3)c2)n2ccnc2)cc1 (stereo not given) | 7.3 |  |
| Clc1ccc(-c2cn(-c3ccccc3)cc2C(c2ccccc2)n2ccnc2)cc1 (stereo not given) | 1.5 | MIC (Candida albicans [8]): 7 µg/mL (≈ 17.1 µM); MIC50 (Candida albicans [9]): 4 µg/mL (≈ 9.76 µM); MIC90 (Candida albicans [10]): 16 µg/mL (≈ 39 µM) |
| Fc1ccc(-n2ccc(C(c3ccccc3)n3ccnc3)c2)cc1 (stereo not given) | 4.1 |  |
| Clc1ccc(-c2c[nH]cc2C(c2ccc(Cl)cc2Cl)n2ccnc2)cc1 (stereo not given) | 0.92 | MIC (Candida albicans [11]): 4.2 µg/mL (≈ 10.4 µM); MIC50 (Candida albicans [12]): 0.25 µg/mL (≈ 0.621 µM); MIC90 (Candida albicans [13]): 0.5 µg/mL (≈ 1.24 µM) |
| CC(C)=CCn1cc(-c2ccc(Cl)cc2)c(C(c2ccccc2)n2ccnc2)c1 (stereo not given) | 0.043 | MIC (Candida albicans [14]): 0.194 µg/mL (≈ 0.483 µM); MIC50 (Candida albicans [15]): 0.065 µg/mL (≈ 0.162 µM); MIC90 (Candida albicans [16]): 0.5 µg/mL (≈ 1.24 µM) |
| c1ccc(-c2c[nH]cc2C(c2ccc3ccccc3c2)n2ccnc2)cc1 (stereo not given) | 3.8 |  |
| Clc1ccc(-c2cn(CC3CC3)cc2C(c2ccccc2)n2ccnc2)cc1 (stereo not given) | 0.025 | MIC (Candida albicans [17]): 0.111 µg/mL (≈ 0.286 µM); MIC50 (Candida albicans [18]): 0.016 µg/mL (≈ 0.0412 µM); MIC90 (Candida albicans [19]): 0.125 µg/mL (≈ 0.322 µM) |
| Fc1ccc(C(c2ccn(-c3ccccc3)c2)n2ccnc2)cc1 (stereo not given) | 1.8 |  |
| Oc1ccc(-c2c[nH]cc2C(c2ccc(Cl)cc2Cl)n2ccnc2)cc1 (stereo not given) | 26 |  |
| CCn1cc(-c2ccc(Cl)cc2)c(C(c2ccccc2)n2ccnc2)c1 (stereo not given) | 0.11 | MIC50 (Candida albicans [20]): 1 µg/mL (≈ 2.76 µM); MIC90 (Candida albicans [21]): 8 µg/mL (≈ 22.1 µM); MIC (Candida albicans [22]): 5.59 µg/mL (≈ 15.4 µM) |
| FC(F)(F)c1ccc(-c2c[nH]cc2C(c2ccc(Cl)cc2Cl)n2ccnc2)cc1 (stereo not given) | 2.2 |  |
| COc1ccc(C(Cc2cccc(Cl)c2)n2ccnc2)cc1 (stereo not given) | 44 |  |
